Hits are enriched below; roughly 2% of the tested compounds scored in any of these assays.
MT1-MMP act inh: MT1-MMP (human) activation inhibition; P50281; HT1080 RFP-PRO-GFP cells, GFP/RFP ratio fluorescence, overnight; percent of plate control window, DMSO zero; GFP/RFP ratio change, % at 20 µM; 360,000 compounds, 0.061% hits; AID 651647;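 active = GFP/RFP ratio change of at least 30% with cell ATP level not reduced by more than half and red fluorescence within 50% of control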
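Assay system: HT1080 cells carrying an RFP-PRO-GFP reporter | Dosing: Single dose of 20 µM compound, 1% DMSO final | Incubation: Cells overnight before dosing, compound overnight, 37 °C, 5% CO2 | Evaluation: GFP/RFP fluorescence ratio | Control set: DMSO and RFP-L50D-GFP cell wells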
Granule exo inh: lytic granule exocytosis inhibition | inhibition, % at 10 µM | TALL-104 LAMP-1 surface exposure, flow cytometry; cells stimulated with thapsigargin and PMA | 360,000 compounds, 0.66% hits;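 active = inhibition above about 55%, limit read from the data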
ABCB6 inh 2: inhibitors of human ABC transporter ABCB6; Q9NP58; K562-ABCB6 porphyrin accumulation, flow cytometry, 1 h; stronger effect = lower value; fluorescence ratio to DMSO, % at 10 µM; 360,000 compounds, 0.19% hits; AID 602162;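 active = fluorescence ratio to DMSO below 75%, the collection mean minus 3 SD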;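 note: signal is porphyrin accumulated inside mitochondria; 100% equals median channel fluorescence of DMSO control wells; lower ratio means ABCB6 inhibition with less porphyrin fluorescence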
FGF22 binding: shifts melting point of recombinant human FGF22; Q9HCT0; recombinant FGF22 thermal shift, SYPRO orange fluorescence; percent of sucrose octasulfate shift, DMSO zero; activity (Tm shift, normalised), % at 9.99 µM; 340,000 compounds, 1.5% hits; AID 651658;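 active = mean Tm shift, scaled 0 neutral to 100 positive control, at about 1.3% or above, every replicate too, limit read from the data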
Target sequence (Q9HCT0 whole entry, looked up): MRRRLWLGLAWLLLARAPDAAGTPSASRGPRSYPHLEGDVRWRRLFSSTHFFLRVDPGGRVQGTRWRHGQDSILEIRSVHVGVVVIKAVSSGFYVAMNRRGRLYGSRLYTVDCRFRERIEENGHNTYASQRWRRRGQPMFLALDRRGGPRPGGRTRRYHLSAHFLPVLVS
DAGLB inh: blocks human DAGLB lipase activity. 340,000 compounds, 0.059% hits. inhibition, % at 5.17 µM. Q8NCG7. HEK293T DAGLB membrane lysate, EnzChek fluorogenic substrate; in the data active = inhibition above about 34%;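 note: 0% = enzyme with vehicle and 100% = wells lacking enzyme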
VLA-4 inh: inhibition in a human VLA-4 binding assay; P13612; VLA-4 expressing cells, ligand binding flow cytometry; inhibition, % (about 7 µM as worked out from the volumes in the protocol); 330,000 compounds, 0.2% hits; AID 2557; in the data active = inhibition above about 50%
VLA-4 mod pick: confirmation of allosteric modulators of human VLA-4 integrin. shares compounds with VLA-4 inh. U937 cells, HUTS-21 LIBS mAb binding, flow cytometry; LDV ligand present at threefold Kd. inhibition, % at 6.7 µM. 1,300 compounds, 2% hits; in the data active = inhibition above about 40%;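 note: 0% = ligand without compound and 100% = no ligand background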
* = called active by the depositor; . = no result given.

SMILES	MT1-MMP act inh	Granule exo inh	ABCB6 inh 2	FGF22 binding	DAGLB inh	VLA-4 inh	VLA-4 mod pick
N#CCc1ccc(NC(=O)Cn2c(=O)oc3ccccc32)cc1	0	6	100	0	-2	14	-15
COc1cc(/C=N/Nc2ncc(C(F)(F)F)cc2Cl)cc(OC)c1OC	8	3	100	43*	-3	41	7
CC(=O)Nc1ccc2c(c1)C(=O)N(C)[C@H]1CC[C@H](CC(=O)N3CCc4ccccc4C3)O[C@@H]1CO2	.	.	.	0	.	.	.
CCCc1nc2cc(CC(=O)OC)ccc2o1	-2	-5	101	.	-5	72*	2
O=C(c1ccccc1NS(=O)(=O)c1ccc(Br)s1)N1CCCC1	-5	-1	99	.	1	4	.
C[C@@H]1CCCCO[C@@H](CN(C)Cc2ccc(C(F)(F)F)cc2)[C@H](C)CN([C@H](C)CO)C(=O)c2cc(NC(=O)Nc3ccccc3)ccc2O1	.	.	.	0	.	.	.
O=C(NC(=S)Nc1ccccc1Cl)c1csnn1	1	-1	100	0	-1	-3	.
COC(=O)c1cc(-c2ccc(C)o2)nc2ccccc12	-5	50	100	.	-2	41	-27
Cn1c(CN2CCCCC2)nc2cc([N+](=O)[O-])ccc21	1	0	98	0	-1	2	.
COc1cc(/C=C/C(=O)OCC(=O)Nc2c(C)n(C)n(-c3ccccc3)c2=O)ccc1OCC#N	2	-8	101	0	1	61*	0
Cc1c(N(C(=O)c2cc(=O)[nH]c3ccccc23)C(C)C)c(=O)n(-c2ccccc2)n1C	-2	3	100	0	0	10	0
O=C(O)CCN1C(=O)c2ccccc2Sc2ncccc21	-1	-3	96	0	-3	41	1
CCCSC1=NN2CCCC(=O)N=C2S1	4	-3	98	0	0	50*	6
O=C(CCN1CCCCC1)NCC[C@H]1CC[C@@H](NC(=O)c2ccc(F)cc2)[C@@H](CO)O1	.	.	.	0	.	.	.
c1ccc2[nH]c(NCCCN3CCOCC3)nc2c1	6	0	92	.	2	62*	8
COc1ccc(CN(C)C[C@H]2Oc3ccc(NC(=O)Nc4ccccc4)cc3CC(=O)N([C@H](C)CO)C[C@H]2C)cc1	.	.	.	0	.	.	.
CNC(=O)C[C@H]1CC[C@@H]2[C@H](COc3ccc(NC(=O)c4ccc(OC)cc4)cc3C(=O)N2C)O1	.	.	.	0	.	.	.
CCCc1nc2ccccc2c(=O)n1/N=C/c1ccccc1O	2	0	99	.	3	91*	0
Cc1cccc(-c2ccc([C@H]3[C@H]4CN(S(=O)(=O)c5cccc(C)c5)CCCCN4[C@H]3CO)cc2)c1	.	.	.	18*	.	.	.
CC(=O)Nc1ccc(S(=O)(=O)Nc2nc3ccccc3nc2Cl)cc1	3	0	97	0	0	42	5
CC(C)C(=O)Nc1ccc2c(c1)C(=O)N(C)[C@H]1CC[C@H](CC(=O)NCc3ccccc3F)O[C@H]1CO2	.	.	.	0	.	.	.
COc1cc(CCCN2C(=O)C(=O)NC[C@@H]2C(C)O)cc(OC)c1OC (stereo not given in full)	0	-5	101	0	1	-6	-4
CC(C)[C@H](NC(=O)N1c2ccccc2NC(=O)[C@@H]1C(C)C)C(=O)N[C@@H](Cc1ccccc1)C(=O)O	1	3	102	0	0	64*	10
COc1ccc(CNC(=O)CNS(=O)(=O)c2cccc(C#N)c2)cc1OC	-2	3	90	0	-2	-8	3
Cc1ccc(NNC(N)=S)cc1Cl	1	6	98	0	3	7	.
SMILES	MT1-MMP act inh	Granule exo inh	ABCB6 inh 2	FGF22 binding	DAGLB inh	VLA-4 inh	VLA-4 mod pick
O=C(CN1CCCCC1)N1N=C(c2cccs2)CC1c1cccs1 (stereo not given)	-1	-7	97	0	0	40	-1
CCOc1ccc2c(c1)nc(SCC(=O)c1cccs1)n2C	1	2	101	.	0	-3	.
COc1cc(/C=C/C(=O)OCC(=O)Nc2c(C)n(C)n(-c3ccccc3)c2=O)ccc1O	2	1	100	0	0	-2	.
COc1cc(C(=O)OCC(=O)NC2CCCCC2)cc(OC)c1OC	6	3	105	0	-2	0	1
O=C(COC(=O)/C=C/c1cccc(Br)c1)NC1CCCC1	4	5	104	0	-3	16	.
CC(C)Cc1nc2sc3c(=O)n(N)cnc3c2c2c1COC(C)(C)C2	0	0	98	0	-4	-10	.
Cc1ccc(N2C(=O)c3ccccc3C2=O)cc1	-1	-2	99	0	-3	17	.
COc1cccc(C(=O)OCC(=O)NCCC2=CCCCC2)c1	-1	20	100	0	0	4	-1
O=C(Cc1ccccc1)NC1CCN(Cc2ccccc2)CC1	-2	1	110	0	3	-11	.
CN(CC(=O)NCc1ccccc1F)S(=O)(=O)c1ccc(Cl)cc1	4	6	95	0	-2	6	1
O=C(OCc1ccc(F)cc1)c1ccc2c(c1)-c1ccccc1C2=O	4	-3	103	.	-4	9	.
COc1ccc(CN2C(=O)c3cccnc3C2=O)cc1S(=O)(=O)N1CC(C)Oc2ccccc21 (stereo not given)	-1	5	96	0	1	56*	0
Nc1ccc(NS(=O)(=O)c2ccccc2)cc1	1	0	107	-1	-1	-7	11
CCOc1ccc(C(=O)c2cc([N+](=O)[O-])ccc2N2CCOCC2)cc1	12	0	101	0	1	51*	49*
CC1CCCC(C)N1C(=O)COC(=O)c1cc(Br)ccc1Cl (stereo not given)	-4	0	97	0	-5	6	.

Assay outcomes from PubChem BioAssay.
